Assay results: the RNAGym collection of RNA variant scans (doi:10.1126/science.aae0568)
Fewer inactive variants are shown than the library holds.

B1: tRNA (parent)
chain: GUUCCGUUGGCGUAAUGGUAACGCGUCUCCCUCCUAAGGAGAAGACUGCGGGUUCGAGUCCCGUACGGAACG

Variants of: B1
Assay: yeast fitness relative to wild type (ratio to wild type); higher = fitter; tRNA-Arg(CCU), competitive growth, 37 C, YPD
In short: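 The tRNA-Arg(CCU) gene variants were made by chemical synthesis with a 3% per-site mutation rate at 69 sites and inserted at the native genomic locus of Saccharomyces cerevisiae. After pooling, the strains were competed in YPD at 37°C for 24 hours in six parallel replicates. Gene amplicons from the start population and each end population were read by 100-nucleotide paired-end sequencing, and Darwinian fitness relative to wild type was taken from genotype frequency changes. Genotypes needed ≥ 100 starting reads, and estimates < 0.5 were set to 0.5.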
Variant GUUCCGUUGGCGUGAUGGUAACGCAUCUCCCUCCUAAGGUGAAGACUGUGGGUUCGAGUACCAUACGGAACG has a yeast fitness of at most 0.5. Work on GUUCCGUUGGCGUAAUGGUAACGCGUCUCCAUCCUAAGGAGAAGACCGCGGGUUCGAGUCCCGUACGGAACG yielded a yeast fitness of 0.767. Variant GUUCCGUUGGCGUAAUCCUAACGCGUCUCCCUCCUAAGAAGAAGACUGCGGGUUCGCGUCCCGUACGGAACG has a yeast fitness of at most 0.5. Variant GUUCCGUUGGGGUAAUGGUAACGCGUCUCCCUCCUAAGGAGAAGUCUGCAGGUUCGAGUCCCAAACGGAACG has a yeast fitness of 0.668. GUUCCGUUGGCGGAAUGGUAACGCGUCUUCCUUCUAAGGAGAAGACUGCGGGUUCGAGUCCCGUACAGAACG showed a yeast fitness of at most 0.5. GUACCGUUGGUGUAAUGGUAACGCGUCUACCUCCUAAGGAGGAGACUGCGGGUUCGAGUCCCGUACGGAACG gave a yeast fitness of 0.629. GUUCCGUUGGCGCAAUGGUAACGCGUCUCCCUACUCAGGAGAAGACUGCGGGUUCGAGUCCCCUAGGGAACG showed a yeast fitness of at most 0.5. GUUCCGUUGGCGUAAUGGUAACGCGUCUCCCUCCUAAGGAGAAGACUCCGGGUUCGAGUCCCAUACGGAACG gave a yeast fitness of 0.877. Variant GUUCCGUUGGCGUAAGGGUAACGGGACUCCCUCCUAAGGAGAAGACUGCAGGUUCGAGUCCCGUACGGAACG has a yeast fitness of 0.581. In the case of GUUCCGUAGGCGUAAAGGUAACGCGUGUCCCUCCUAAGGAGAAGACUGCGGGUUCGAGCCUCGUACGGAACG, the yeast fitness is reported as at most 0.5. With GUUCCGCUGGCGUAAUGGUAACGCGUCUCCCUUCUAAGCAGAAGACUGCGGGUUCGAAUCCCGUACGGAACG the yeast fitness was at most 0.5. Work on GUUCGGUUGGCGUAGUGGUAACGCGUGUCACUCCUAAGGAGAAGACUGCGGGUUCGAGUCCCGUACGGAACG yielded a yeast fitness of at most 0.5. Variant GUUCCGUUAGCCAAAUGGUAACGCAUCUCGCUCCUAAGGAGAAGACUGCGGGUUCGAGUCCCGUAAGGAACG has a yeast fitness of at most 0.5. Variant GUACCGUUGGCGUAAUGGUAUCCCGUCUCCCUCCUAAGGAGACGACUGCGGGUUCGAGUCCCGUACGGAACG has a yeast fitness of at most 0.5. For GUUCCGUUGGCGUAAUGGUAACGCGUCUCCCUCCUAAGGAGAAGACUGCGAGUUCGAGUCCCGUACGGUACG, the yeast fitness was 0.738. With GUUCCGUUGGCGUAAUGGUAACACGUCUCCCUCCUAAAGAGAAGACUGCGGGUUUGAGUCCCGUACGGAACG the yeast fitness was at most 0.5. In the case of GUUCCGUUGGCGUAAUGGUAACGCGUCUCCCUCCUAAGGCGCAGACUGCGGGUUCGAGUCCCGUACGGAUCG, the yeast fitness is reported as 0.549. Variant GUCCCGUCGGCGUAAUGGUAACGCGUCUCCCUCCUAAGGAGAAGACUGCGGGUUCGCGUCCCGUACGGAACG has a yeast fitness of at most 0.5. For GUUCCGUUGGCGUAAUGGUAACGGGACUCCCUCCUAAGGAGAAGACUGCGGGUUCGAGUGCCGUACGGAACG, the yeast fitness was at most 0.5. GUUCCGUUGGCGUAAUGGUCACGCGUCUCCCUCUUAAGGAGAAGACUGCGGGUUCGAGUACCGUAUGGAACG showed a yeast fitness of 0.605. With GUUCCGUUGGCGUACUGGUACCGCGUCUCCCUCCUUAGGAGAAGACCGCGGGUUCGAGUCCCAUACGAAACG the yeast fitness was at most 0.5. Variant GUUCCGCUGGCGUAAUGGUAACGCGUCUCCCUCCUAACGAGAAGACUGAGGGUUCGAGUCCCGUACGGACCG has a yeast fitness of at most 0.5. GUUCCGUUGGGGUAAUGGUAACGCGUCUCCCUCAUAAGGAGAAGACUGCGGGAUCGAGUCCCGUACGGAACG gave a yeast fitness of 0.609. For GUUCCGUUGGCGUAAUGGUAAGGCGUCUCCCUCCUAAGGAGAAGACUGCGAGUUCGUGUCCCGUACGGAACG, the yeast fitness was at most 0.5. GUUCGGUUGGCGUAAUGGUAACGCGUCUCCCUCCUAAGGAGAAGACUGCGGGUUCGAGUCUCGUUCGGAACG gave a yeast fitness of 0.557. For GCUCCGUUGGCGUAAUGCUAACGCGUCUCCCUCCUAAGGAGAAGACUGCGGGUUCGAGUCCCGUACGGAACG, the yeast fitness was 0.723. Work on GUUCCGUUAGCGUAAUGGUAACGCGUCUCCCUCCUAAGGAGACGACUGCGGGUUCGUGUCCCGUAUGGAACG yielded a yeast fitness of 0.516. GUUCCGUUGGUGUAAUGGUACAGCGUCUCCCUCCUAAGGAGAAGACUGCGGGUUCGAGUCCCGUAAGGAACG gave a yeast fitness of at most 0.5. Work on GUUCCGUUGGCGUAAUGGUAACGCGUGUCCCUCCUAAGAAGAAGAUUGCGGGUUCGAGUCCCGUAUGGAACG yielded a yeast fitness of at most 0.5. Variant GUUUCGUUGGCGUAAGGGUAACGCGUCUCCCUCCUAAGGAGAAGACUGCGGGUUCGAGUCCCGUACGGCACG has a yeast fitness of 0.645. For GUUCCGUAGGCAUAAUGGUAACGCGUCUCCCUCCUAAGGAGAAGACUGCGGGUUCGAGUCCAGUACGGAACG, the yeast fitness was 0.53. In the case of GUUCUGUUGGCGUAACGGUGACGCGUCUACCUCCUAAGGAGAAGACUGCGGGUUCGAGUCCCGUACGGAACG, the yeast fitness is reported as at most 0.5. GUCCCGUUGGCGUAAUGGUAACGCGUCUCCUUCCUAAGGAGAAGACUGCGGGUUCGAGUCCCAUACGGAACG showed a yeast fitness of 0.771. With GUUCCGUAGGCGUAAUGGUAACGCGUCUCCCUCCUAAGCAGAAGACUGCGGGUUCGAGUCCCGUGCGGAACG the yeast fitness was at most 0.5. Work on GUUCCGUUCGCGUAGUGGUAACGCGUCUCCCUCCUAAGGAGAAGACUGAGGGUUCGAGUCCCGUACGGUACG yielded a yeast fitness of at most 0.5. In the case of GUUCCGUUGGCGUAAUAGUAACGCGUCUCCCUCCGAAGGAGAAGACUCCGGGUUCGAGUCCCGUACGGAACG, the yeast fitness is reported as 0.502. In the case of GUUCCGUUGGCGUAAUGGUAACGCGUCUCCCUCGUAAGGAGAAGACUGCGGGUUCGAGUCCCGUUCGGAGCG, the yeast fitness is reported as at most 0.5. Work on GUUGCGUUGGCGUAAUGCUAACGCGUCUCCCUGCUAAGGAAAAGACUGCGGGUUGGAGUCCCGUACGGAACG yielded a yeast fitness of at most 0.5.
